# Experimental data from different studies.
# Each line is one published result; the experiments were not run side by side.
# Effect on: enzyme activity
# Action: inhibitor
# PDGFRA: Platelet-derived growth factor receptor alpha (PDGFRA, Homo sapiens, UniProt P16234)
# PDGFRA D842V: Platelet-derived growth factor receptor alpha (PDGFRA, Homo sapiens, UniProt P16234, D842V)
Structure (SMILES),target,assay,conditions,inhibition [%]
CNC(=O)c1cc2c(Oc3ccc(NC(=O)C4(C(=O)Nc5ccc(F)cc5)CC4)cc3)ccnc2cc1OC,PDGFRA,radiometric,1 µM,71
COc1cc2ncnc(Nc3ccc(Oc4ccccc4)c(C)c3C)c2cc1OC,PDGFRA,,1 µM,6
CCCS(=O)(=O)Nc1ccc(F)c(C(=O)c2c[nH]c3ncc(-c4ccc(Cl)cc4)cc23)c1F,PDGFRA,,1 µM,< 10
CC/C(=N\NC(=O)NCc1cccc(O)c1)c1ccc(O)c(C)c1O,PDGFRA D842V,,0.1 µM,1.1
CNC(=O)c1cc(Oc2ccc(NC(=O)Nc3ccc(Cl)c(C(F)(F)F)c3)cc2)ccn1,PDGFRA,,0.3 µM,35
COc1cc(-c2cc(-c3ccc(N4CCNCC4)cc3)cnc2N)cc(OC)c1OC,"Platelet-derived growth factor receptor alpha (PDGFRA, Homo sapiens, UniProt P16234, T674I)",,0.1 µM,2
COc1cc2ncnc(Nc3ccc(Oc4ccccc4)cc3C)c2cc1OC,PDGFRA D842V,,1 µM,-1
CNCc1ccc(-c2cc(-c3nc(-c4ccc(S(=O)(=O)C(C)C)cc4)cnc3N)on2)cc1,PDGFRA,,0.4 µM,0
CS(=O)(=O)Nc1cccc(-c2csc(NC(=O)CSc3nc4nccnc4c(=O)n3CCc3ccccc3)n2)c1,PDGFRA,,10 µM,5
